# Bioassay records from PubChem BioAssay.
# An excerpt weighted towards active compounds, which were near 2.6% of everything screened.
# Myeloid diff 2: promotes myeloid progenitor differentiation; calls only at 10 µM; ER-HoxA9 myeloid progenitors, lysozyme-GFP differentiation, flow cytometry; actives 1% (n = 360,000);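 active = normalized GFP-positive differentiation at or above the plate's own cutoff, the solvent-only control mean plus 3 SD; inconclusive = no clear call, values can overlap the other calls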;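 note: cells exposed to compound for four days before flow analysis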
# Rce1 inhib: blocks yeast Ras-converting enzyme | Q03530 | yeast membranes, quenched prenylated peptide cleavage fluorescence | calls only | actives 0.27% (n = 290,000) | AID 2563;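 active = fall in fluorescence gain of 50% or more versus controls, with final raw signal at or below 3038400; inconclusive = same 50% fall but final raw signal above 3038400; inactive = fall in fluorescence gain under 50%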;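 note: plate controls were neutral control wells for no effect and wells lacking membranes for full effect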
# Target sequence (Q03530 whole entry, looked up): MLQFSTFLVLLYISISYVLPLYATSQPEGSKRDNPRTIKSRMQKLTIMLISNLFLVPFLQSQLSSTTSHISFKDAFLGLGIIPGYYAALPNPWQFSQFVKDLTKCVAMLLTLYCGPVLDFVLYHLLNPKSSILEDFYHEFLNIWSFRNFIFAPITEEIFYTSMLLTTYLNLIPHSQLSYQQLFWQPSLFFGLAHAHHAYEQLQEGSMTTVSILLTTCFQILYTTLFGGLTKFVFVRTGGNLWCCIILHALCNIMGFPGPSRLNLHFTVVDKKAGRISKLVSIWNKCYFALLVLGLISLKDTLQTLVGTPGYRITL
# Rin1-Abl PPI inh: blocks binding of human Rin1 to Abl. actives 0.4% (n = 360,000). inhibition, % at 7.35 µM. AID 588664. TR-FRET Rin1/Abl binding, biochemical. P00519+Q13671; in the data active = inhibition above about 5%, passing the limit was not always enough
# SKN-1 inh: C. elegans SKN-1 inhibition | C. elegans VP596 Pgst-4::GFP/RFP ratio, acrylamide-induced, 24 h | actives 0.49% (n = 360,000) | inhibition, % at 21.8 µM;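 active = interference check ratio from 0.5 to 1.5 plus GFP to RFP signal ratio inhibition reaching or exceeding a fixed threshold, cut at about 30% in these data, passing the limit was not always enough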
# T cell HTS: modulates CD8 T cell binding to vesicles; response (vesicle binding), % at 7 µM; 2C CD8+ T cell-vesicle binding, flow cytometry; active compounds read low; actives 0.068% (n = 330,000); AID 2052;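 active = response, share of CD8 T cells binding vesicles, and their 90th percentile fluorescence all below set limits, cut at about 80% in these data, passing the limit was not always enough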;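 note: values below 100% mean blocked vesicle binding to the CD8+ T cells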
#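 Assay system – 2C mouse CD8+ T cells · Also added – QL9-loaded Drosophila micro-vesicles · Timing – Cell–vesicle co-incubation 1.5 h at 37 °C, staining 20 min on ice · Signal – flow cytometry of vesicle-bound cells · Measure – percent CD8+ FL2 mean versus row control · Controls – Peptide-free naked vesicles (low) and QL9 vesicles with 0.7% DMSO vehicle (high)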
# GRK2 aptamer HTS: human GRK2 inhibition via aptamer displacement; bead flow cytometry, FAM-aptamer displacement from GRK2; inhibition of aptamer binding, % at 10 µM; actives 0.59% (n = 330,000);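 active = inhibition of aptamer binding above 40%, roughly 3 SD of noise, on plates passing a quality check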;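 note: median bead fluorescence of bound FAM aptamer so fluorescent compounds give negative values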
# Starred values were filed as active, the others as inactive; i = inactive; ? = inconclusive; . = no result shown; + = active, no number.
SMILES,Myeloid diff 2,Rce1 inhib,Rin1-Abl PPI inh,SKN-1 inh,T cell HTS,GRK2 aptamer HTS
Cc1ccc(NC(=O)C(C)N2CCCc3ccccc32)cc1S(=O)(=O)N1CCOCC1 (centres undefined),i,.,-2,-2,.,.
COc1ccc(N=Cc2cc(Cc3ccccc3Cl)cc([N+](=O)[O-])c2O)cc1OC,i,i,2,38*,221,5
C[C@H]1CN([C@@H](C)CO)C(=O)CCCn2cc(nn2)CO[C@@H]1CN(C)S(=O)(=O)c1ccc(Oc2ccccc2)nc1,+,.,-2,9,.,.
C/C(=N\NC(=O)Nc1ccccc1)c1ccc2ccccc2c1,i,i,-1,7,447,100*
COc1cc(N)c(C(=O)c2nccc3cc(OC)c(OC)cc23)cc1OC,.,i,-4,-17,375,2
Cc1cc(C)nc(NS(=O)(=O)c2ccc(NC(=O)CN3C(=O)C4CC=CCC4C3=O)cc2)n1 (centres undefined),i,i,-2,5,236,0
CC(=O)C1=CCC(c2ccc(C)cc2)N(S(=O)(=O)c2ccc(Cl)cc2)C1 (centres undefined),i,.,5,7,.,.
CCN(CC)S(=O)(=O)c1cccc2c(N(C)C)cccc12,i,i,0,45*,544,0
O=C(Oc1c(Cl)cc(Cl)c2cccnc12)N1CCOCC1,i,i,-2,3,424,0
Cc1cc(C)c(NC(=O)CS(=O)CC(=O)Nc2ccc(N3CCOCC3)cc2)c(C)c1 (centres undefined),i,i,1,35*,149,1
O=C(Nc1ccc(Br)c(Cl)c1)c1ccco1,i,i,-1,86*,707,2
CCC(C)(C)NC(=O)C(c1cccn1C)N(C(=O)Cn1nnc2ccccc21)c1ccc(OC)cc1OC (centres undefined),i,.,-5,43*,433,2
Cn1c(/C(C#N)=C/c2ccc(-c3ccc(S(N)(=O)=O)cc3)o2)nc2ccccc21,+,.,-5,-19,338,0
CCS(=O)(=O)C1=NN2C(=N)/C(=C\c3ccc(OS(=O)(=O)c4ccccc4)c(OC)c3)C(=O)N=C2S1,.,i,.,.,283,41*
Cc1ccc(CC(=O)N2CCN(c3cccc(C(F)(F)F)c3)CC2)cc1,i,i,0,12,326,0
CCc1cc(C(=O)c2ccc(Br)cc2)c(NC(=O)CN(CC)CC)s1,i,i,0,-7,351,0
CC(C)N1CCc2c(sc(NC(=S)NC(=O)c3ccccc3)c2C#N)C1,+,.,-11,13,146,0
N#Cc1ccc(-c2csc(NC(=O)C3CC3)n2)cc1,i,i,-1,-3,297,2
CCOC(=O)C[n+]1ccc2c([nH]c3ccccc32)c1C,i,+,0,20,350,.
Clc1ccccc1-c1ncc(-c2ccccc2)o1,i,i,1,42*,i,0
O=C(O)CNS(=O)(=O)c1ccc2c(c1)C(=O)c1cc(S(=O)(=O)NCC(=O)O)ccc1-2,i,i,-4,29*,256,3
CCS(=O)(=O)Nc1cccc(C2=NN(S(C)(=O)=O)C(c3ccccc3)C2)c1 (centres undefined),i,i,1,17,415,0
CCOC(=O)CCCCCC(=O)Nc1ccc2c(c1)C(=O)N([C@@H](C)CO)C[C@H](C)[C@H](CN(C)C(=O)Nc1ccc(C(F)(F)F)cc1)OCCCC[C@H](C)O2,i,.,0,7,.,.
O=C(Nc1csc(Cl)c1)c1ccccc1,i,i,-4,42*,505,1
O=C(C=Cc1ccco1)c1ccc2ccccc2c1,i,.,3,63*,.,.
SMILES,Myeloid diff 2,Rce1 inhib,Rin1-Abl PPI inh,SKN-1 inh,T cell HTS,GRK2 aptamer HTS
CCC(=O)c1cc2c(C)cc(=O)oc2c(C)c1OC(=O)C(C)C,i,i,1,2,254,1
Cc1cccc2c1NC(=O)C2=O,i,.,-2,-14,.,.
O=C(c1cc(F)ccc1F)N1CCC(N2CCC(C(=O)N3CCCC3)CC2)CC1,+,i,4,9,386,0
O=C(Nc1ccc(Cl)c(Cl)c1)Nc1ccon1,.,i,2,46*,133,2
O=C(CN1CCN(S(=O)(=O)c2ccc3c(c2)OCCO3)CC1)Nc1cccc(F)c1,i,.,-2,7,.,.
O=C(CCc1ccccc1)Nc1ccc(NC(=O)c2ccco2)cc1,i,i,3,8,256,3
Nc1cc(=O)[nH]c(SCC(=O)Nc2ccccc2Sc2ccccc2)n1,i,i,-1,3,809,1
COc1ccc(C2CC(c3ccccc3)=NN2c2ccc(/C=N/NC(=O)c3ccncc3)cc2)cc1 (centres undefined),i,i,-1,7,150,4
O=C(/C=C/c1cc[n+](CC(=O)c2ccc3cccc4c3c2CC4)cc1)c1ccc2cccc3c2c1CC3,+,i,-3,-5,149,94*
O=C(Nc1ccccc1)c1cc(C2CCCCN2S(=O)(=O)Cc2cccc(C(F)(F)F)c2)on1 (centres undefined),i,.,1,15,.,.
COc1ccc(Nc2nc(-c3ccccc3)nc3ccccc23)cc1,i,i,5,-4,402,1
NS(=O)(=O)c1ccc(N/N=C/c2cn(-c3ccccc3)nc2-c2ccccc2)c([N+](=O)[O-])c1,i,i,-1,-7,150,2
Cc1ccc(C2=NN(S(C)(=O)=O)C(c3ccc4c(c3)OCO4)C2)cc1 (centres undefined),+,i,-2,38*,276,0
O=C(O)Cc1ccc(NC(=O)C2CC=CCC2C(=O)O)cc1 (centres undefined),.,i,.,.,452,44*
CCN(CC)c1ccc(/C=N/NC(=S)NCc2ccc(OC)cc2)cc1,i,+,3,4,540,0
COc1c(F)c(F)c(C(=O)O)c(Nc2cccc(C)c2)c1F,i,i,2,-4,335,1
CCCN(CC(=O)Nc1cc(C)on1)CC(=O)Nc1ccccc1C,i,.,2,-9,244,0
O=C1CSC(c2ccccc2[N+](=O)[O-])N1CCc1ccccc1 (centres undefined),i,i,-3,-1,178,0
Cc1nnc(SCC(=O)N(C2CCCCC2)C2CCS(=O)(=O)C2)n1N (centres undefined),i,i,1,-3,939,0
O=C(Nc1nc(-c2ccccn2)cs1)c1cc(S(=O)(=O)N2CCOCC2)ccc1F,+,.,0,2,359,0
Clc1nssc1=Nc1ccc(Br)cc1,i,i,3,94*,.,.
Cc1cccc(NC(=O)c2sc3nc4c(c(-c5cccs5)c3c2N)CN(C)CC4)c1,+,i,-10,-6,392,0
CCOCC(=O)Nc1ccc(C)c(Cl)c1,i,i,-3,36*,414,1
